Several values for one entry are separate records, joined by “and”; a condition that tells them apart may be missing. Equal entries are not always repeated. Where two headings read alike, the source gives them in different places. Marks after values point to notes of the source that are not given here.
Assays:
[1] = Protonation constants by potentiometric or spectrophotometric titration; assay type: physicochemical; settings: aqueous solution, 25°C, 0.1 M KCl; concentration constants based on p[H]
How it was run: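 The glass electrode was calibrated by titrating 5 mM HCl in 0.1 M KCl with standardized 0.1 M KOH (25°C, Gran's method); constants are on p[H], not activity. Ligand (1 or 5 mM, 0.1 M KCl, 25°C; basic sites pre-protonated with ≥1 equiv HCl where needed) was titrated stepwise with 0.1 M KOH and fitted by non-linear least squares. Values are from three independent titrations as standard deviation of the mean. Adding 0.11 gives mixed-mode constants.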

[2] = Cu; assay type: binding; settings: for pCu = −log [Cu(I)aq]: 10 μM ligand and 1 μM Cu(I), pH 7.0, I = 0.1; for logβ2’ (apparent, 2:1 Cu(I) complex): pH 7.0 (0.1 M KClO4); for logβ2 of the 2:1 Cu(I) complex: recommended cumulative average, aqueous solution 25°C
[3] = Aqueous solubility of neutral ligand; assay type: physicochemical
[4] = cited from earlier work
[5] = Cyclic voltammetry of the ligand-bound Cu; assay type: physicochemical; settings: pH 5.0, 10 mM PIPBS, 0.1 M KClO4, Cu(II/I) complex
How it was run: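 Cyclic voltammetry was run under argon in 10 mM PIPBS pH 5 with 0.1 M KClO4 electrolyte. Half-wave potentials were referenced to ferrocenium (0.40 vs. SHE) or ferroin.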

[6] = cited from earlier work; remark: listed apart in the source
[7] = Cu; assay type: binding; settings: 1:1 Cu(II) complex, aqueous solution, 25°C, I = 0.1
[8] = 1:1 Cu(II) complex, Damu et al.; cited from earlier work
[9] = spectrophotometric competition titration with MCL-1

## O=C(O)c1cc(-c2cc(C(=O)O)c3ccccc3n2)nc2ccccc12 [BCA, 2,2′-bicinchoninic acid]
[1]
  logKH1: 3.80(2)
[2]
  pCu = −log [Cu(I)aq]: 13.5
  logβ2’ (apparent, 2:1 Cu(I) complex): 17.7 ^e
  logβ2 of the 2:1 Cu(I) complex: 17.66(3) ^d
[2]; competition titration with PEMEA
  logβ2 Cu(I): 17.63±0.05
[2]; [9]
  logβ2 Cu(I): 17.67±0.03
[3]
  solubility in aqueous solution: not soluble at millimolar concentrations
[4]; 0.2 M ionic strength
  protonation constant: 3.74±0.04

## Cc1cc(-c2ccc(S(=O)(=O)O)cc2)c2ccc3c(-c4ccc(S(=O)(=O)O)cc4)cc(C)nc3c2n1 [BCS, bathocuproine disulfonate]
[1]
  logKH1: 5.70(2)
[5]
  E^f vs. SHE (half-wave potential): 0.626 V and 0.626(1) V
[2]
  pCu = −log [Cu(I)aq]: 16.6
  logβ2’ (apparent, 2:1 Cu(I) complex): 20.8 ^e
  logβ2 of the 2:1 Cu(I) complex: 20.81(2) ^d
[2]; from half-wave potential and Cu(II) logβ2 via Equation (1)
  logβ2 Cu(I): 20.81±0.08
[2]; [9]
  logβ2 Cu(I): 20.80±0.03
[4]; previously reported
  protonation constant: 5.7
[6]; previously reported
  logβ2 Cu(I): 19.9

## OCCN(CCO)Cc1ccccn1 [DHEAMP, N,N-bis(2-hydroxyethyl)-N-(2-pyridylmethyl)amine]
[7]
  log KCu(II)L: 9.21±0.02
[4]; lit.
  protonation constant: 6.92±0.01
[8]
  logKCu(II)L: 9.2±0.1

## CCSCCN(CCSCC)CCSCC [TEMEA]
[4]; aqueous solution
  protonation constant: 8.32
[4]; extrapolated from data acquired in 80% water-methanol
  protonation constant: 7.1

## CSCCN(CCSC)CCSC [TMMEA, tris(2-methylthioethyl)amine]
[4]; aqueous solution
  protonation constant: 8.36

## C1CSCCCSCCCSCCCSC1 [[16]aneS4]
[6]
  logKCu(I)L: 12.0

## CC#N [acetonitrile]
[6]; kinetic method
  logβ1 Cu(I): 2.63
  logβ2 Cu(I): 4.02
  logβ3 Cu(I): 4.29

Source: PMC3983694 (Journal of the American Chemical Society, 2013)
